Measured values published in ChEMBL document CHEMBL4354820, “Optimizing Targeted Inhibitors of P-Glycoprotein Using Computational and Structure-Guided Approaches” (J Med Chem, 2019).

These compounds were tested against P-glycoprotein 1 Abcb1a (Mus musculus) (assay: Inhibition of spin-labelled adenine nucleotide interaction with mouse MDR3 P-gp expressed in Escherichia coli BL21 (DE3) assessed as apparent dissociation constant by ESR analysis (reference value: 36.5 +/- 3.6 uM)). Conditions: not given; call rule not given here.
Work on `Cc1cc(C)c(-c2cc(NC(=O)CSCC(=O)Nc3ccc4ncsc4c3)n(-c3ccccc3)n2)cc1C` yielded a Kd of 25.6 µM.
`COc1cc(NC(=O)CSCC(=O)Nc2cc(-c3cc(C)c(C)cc3C)nn2-c2ccccc2)cc(OC)c1OC` showed a Kd of 20.1 µM.

What follows are compounds tested against T1, P-glycoprotein (ABCB1, MDR1) ATPase (Homo sapiens, UniProt P08183) (assay: Inhibition of verampil-stimulated ATPase hydrolysis in recombinant human MDR1 expressed in Pichia pastoris measured after 30 mins in presence of NADH by coupled enzyme assay (reference value: 100 +/- 6 %)). Conditions: recombinant human MDR1 (P-gp) expressed in Pichia pastoris.
T1 sequence (P08183 whole entry): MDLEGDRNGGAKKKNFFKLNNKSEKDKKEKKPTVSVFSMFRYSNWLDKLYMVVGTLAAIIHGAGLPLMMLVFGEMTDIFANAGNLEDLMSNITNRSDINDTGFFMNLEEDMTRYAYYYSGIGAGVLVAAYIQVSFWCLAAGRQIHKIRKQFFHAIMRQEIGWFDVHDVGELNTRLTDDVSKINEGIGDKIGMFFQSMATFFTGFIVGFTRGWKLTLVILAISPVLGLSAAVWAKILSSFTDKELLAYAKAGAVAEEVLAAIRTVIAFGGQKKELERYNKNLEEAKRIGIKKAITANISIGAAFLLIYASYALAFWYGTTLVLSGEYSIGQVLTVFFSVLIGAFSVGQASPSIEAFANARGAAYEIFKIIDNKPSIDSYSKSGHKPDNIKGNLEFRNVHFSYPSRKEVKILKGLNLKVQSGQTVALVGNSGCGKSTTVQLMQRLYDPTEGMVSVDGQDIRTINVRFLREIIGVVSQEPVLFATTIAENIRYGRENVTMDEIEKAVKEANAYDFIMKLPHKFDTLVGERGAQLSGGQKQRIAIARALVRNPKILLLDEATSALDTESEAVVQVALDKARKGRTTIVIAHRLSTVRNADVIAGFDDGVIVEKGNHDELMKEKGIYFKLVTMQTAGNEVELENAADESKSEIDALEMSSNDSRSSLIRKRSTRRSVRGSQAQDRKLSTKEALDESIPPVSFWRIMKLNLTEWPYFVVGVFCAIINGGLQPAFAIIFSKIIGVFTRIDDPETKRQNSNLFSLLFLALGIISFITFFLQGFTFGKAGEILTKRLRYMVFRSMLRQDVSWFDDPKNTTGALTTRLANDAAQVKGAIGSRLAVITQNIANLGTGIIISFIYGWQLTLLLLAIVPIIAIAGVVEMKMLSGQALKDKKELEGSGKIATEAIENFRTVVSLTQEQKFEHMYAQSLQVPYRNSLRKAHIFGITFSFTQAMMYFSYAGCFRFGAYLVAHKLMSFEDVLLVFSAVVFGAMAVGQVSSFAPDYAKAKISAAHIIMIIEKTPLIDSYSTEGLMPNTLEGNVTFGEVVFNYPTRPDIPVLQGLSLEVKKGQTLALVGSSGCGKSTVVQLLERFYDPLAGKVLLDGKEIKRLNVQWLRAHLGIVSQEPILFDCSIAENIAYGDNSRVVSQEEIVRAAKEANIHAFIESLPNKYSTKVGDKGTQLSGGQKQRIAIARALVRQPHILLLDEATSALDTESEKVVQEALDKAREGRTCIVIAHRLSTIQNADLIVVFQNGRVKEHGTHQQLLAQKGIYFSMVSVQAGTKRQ
Design: scale not given: the % may be the effect or the level left
`Cc1cc(C)c(-c2cc(NC(=O)CSCC(=O)Nc3ccc4ncsc4c3)n(-c3ccccc3)n2)cc1C` showed an Activity at 0.5 h of 59%.
`COc1cc(NC(=O)CSCC(=O)Nc2cc(-c3cc(C)c(C)cc3C)nn2-c2ccccc2)cc(OC)c1OC` was tested, and the Activity at 0.5 h was 61%.

What follows are compounds tested against T2, ATP-dependent translocase ABCB1 (Homo sapiens, UniProt P08183) (assay: Reversal of P-gp mediated multidrug resistance in human DU145-TxR cells overexpressing P-gp assessed as potentiation of paclitaxel-induced cytotoxicity by measuring fold reduction paclitaxel IC50 at 10 uM after 48 hrs by MTT assay relative to paclitaxel alone). Conditions: not given.
T2 sequence (P08183 whole entry): as above
Format: cell-based
Method in brief: (§1)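 DU145TXR cells seeded at 3000 per well, 24 h later treated 48 h with paclitaxel alone or with 3, 5, 7 or 10 μM inhibitor in complete medium (DMSO vehicle). MTT 4 h, formazan dissolved in DMSO, A570 read, background subtracted, viability relative to DMSO. IC50 by four-parameter nonlinear fit; eight replicates, at least two experiments. Fold values compare paclitaxel alone or with parent inhibitor.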
In the case of `Cc1cc(C)c(-c2cc(NC(=O)CSCC(=O)Nc3ccc4ncsc4c3)n(-c3ccccc3)n2)cc1C`, the “fold change (FC)” value is reported as 2118.
`COc1cc(NC(=O)CSCC(=O)Nc2cc(-c3cc(C)c(C)cc3C)nn2-c2ccccc2)cc(OC)c1OC` was tested, and the “fold change (FC)” value was 30286.

The compounds below were run against T2, ATP-dependent translocase ABCB1 (assay: Reversal of P-gp mediated multidrug resistance in human DU145-TxR cells overexpressing P-gp assessed as potentiation of paclitaxel-induced cytotoxicity by measuring fold reduction paclitaxel IC50 at 7 uM after 48 hrs by MTT assay relative to parent compound). Conditions: not given.
Format: cell-based
Method in brief: as §1
`Cc1cc(C)c(-c2cc(NC(=O)CSCC(=O)Nc3ccc4ncsc4c3)n(-c3ccccc3)n2)cc1C` was tested, and the “fold change (FC)” value was 20.
In the case of `COc1cc(NC(=O)CSCC(=O)Nc2cc(-c3cc(C)c(C)cc3C)nn2-c2ccccc2)cc(OC)c1OC`, the “fold change (FC)” value is reported as 92.

Each compound was assayed against T2, ATP-dependent translocase ABCB1 (assay: Ratio of inhibition of P-gp overexpressed in human DU145-TxR cells assessed as increase in intracellular compound accumulation after 2.5 hrs in presence of tariquidar by LC-MS/MS analysis to Inhibition of P-gp overexpressed in human DU145-TxR cells assessed as decrease in intracellular compound accumulation after 2.5 hrs in absence of tariquidar by LC-MS/MS analysis). Conditions: not given.
Format: cell-based
Method in brief: (§2)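 P-gp-overexpressing DU145TXR cells exposed to test compounds with or without tariquidar. Intracellular compound measured by LC–MS/MS, with daunorubicin as a transported-substrate control. Ratio is accumulation with tariquidar divided by accumulation without.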
Work on `Cc1cc(C)c(-c2cc(NC(=O)CSCC(=O)Nc3ccc4ncsc4c3)n(-c3ccccc3)n2)cc1C` yielded a Ratio of 1.2.
In the case of `COc1cc(NC(=O)CSCC(=O)Nc2cc(-c3cc(C)c(C)cc3C)nn2-c2ccccc2)cc(OC)c1OC`, the Ratio is reported as 1.9.

The compounds below were run against T3, P-glycoprotein (ABCB1, mouse MDR3) ATPase (Mus musculus, UniProt P21447) (assay: Stimulation of basal ATPase hydrolysis in recombinant mouse MDR3 expressed in Pichia pastoris measured after 30 mins in presence of NADH by coupled enzyme assay (reference value: 100 +/- 7 %)). Conditions: recombinant mouse MDR3 (P-gp) expressed in Pichia pastoris, read-out: Activity.
T3 sequence (P21447 whole entry): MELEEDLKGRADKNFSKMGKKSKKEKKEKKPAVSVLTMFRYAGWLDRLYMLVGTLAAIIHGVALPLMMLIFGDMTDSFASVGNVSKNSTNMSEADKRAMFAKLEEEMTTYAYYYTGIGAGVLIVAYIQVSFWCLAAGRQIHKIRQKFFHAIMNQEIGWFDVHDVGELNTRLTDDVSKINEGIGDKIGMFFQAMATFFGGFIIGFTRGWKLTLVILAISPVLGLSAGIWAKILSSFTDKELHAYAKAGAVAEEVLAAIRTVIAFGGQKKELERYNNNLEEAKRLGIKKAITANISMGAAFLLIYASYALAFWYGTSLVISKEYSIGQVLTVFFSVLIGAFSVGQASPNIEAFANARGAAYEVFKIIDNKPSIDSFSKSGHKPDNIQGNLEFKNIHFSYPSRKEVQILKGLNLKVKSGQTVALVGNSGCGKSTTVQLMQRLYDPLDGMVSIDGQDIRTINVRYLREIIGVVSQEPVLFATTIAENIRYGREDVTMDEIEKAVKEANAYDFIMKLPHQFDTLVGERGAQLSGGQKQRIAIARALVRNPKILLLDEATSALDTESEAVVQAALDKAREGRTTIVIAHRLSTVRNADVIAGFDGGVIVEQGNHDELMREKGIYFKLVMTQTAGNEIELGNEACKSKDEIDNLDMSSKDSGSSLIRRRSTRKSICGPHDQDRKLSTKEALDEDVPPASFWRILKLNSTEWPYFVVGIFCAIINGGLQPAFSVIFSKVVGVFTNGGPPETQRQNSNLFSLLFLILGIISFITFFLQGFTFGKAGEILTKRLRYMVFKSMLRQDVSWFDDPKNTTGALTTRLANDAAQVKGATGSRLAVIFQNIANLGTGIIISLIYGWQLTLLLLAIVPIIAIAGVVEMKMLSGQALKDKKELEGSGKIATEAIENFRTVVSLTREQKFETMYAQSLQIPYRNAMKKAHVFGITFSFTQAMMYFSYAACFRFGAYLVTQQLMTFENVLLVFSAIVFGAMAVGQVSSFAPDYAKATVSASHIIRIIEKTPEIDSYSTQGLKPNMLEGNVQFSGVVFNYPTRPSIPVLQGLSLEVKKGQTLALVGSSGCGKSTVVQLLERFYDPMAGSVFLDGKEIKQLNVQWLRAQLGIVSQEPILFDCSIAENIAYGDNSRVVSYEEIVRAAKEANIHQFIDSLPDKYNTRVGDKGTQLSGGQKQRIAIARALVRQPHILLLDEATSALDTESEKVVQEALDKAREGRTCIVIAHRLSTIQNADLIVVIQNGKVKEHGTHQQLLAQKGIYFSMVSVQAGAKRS
Design: scale not given: the % may be the effect or the level left
Work on `Cc1cc(C)c(-c2cc(NC(=O)CSCC(=O)Nc3ccc4ncsc4c3)n(-c3ccccc3)n2)cc1C` yielded an Activity at 0.5 h of 355%.

These compounds were tested against T2, ATP-dependent translocase ABCB1 (assay: Inhibition of P-gp overexpressed in human DU145-TxR cells assessed as increase in cellular accumulation of calcein AM at 2 uM preincubated for 6 hrs followed by calcein AM addition by fluorescence imaging analysis). Conditions: not given.
Format: cell-based
Method in brief: (§3)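 Confluent DU145TXR monolayers in phenol red-free RPMI 1640 given 2 μM inhibitor (DMSO vehicle) and 1 μg mL−1 calcein AM, either added together or after a 6 h inhibitor-only preincubation at 37 °C. Calcein fluorescence (ex 485 / em 535 nm) read over 60 min at 20 min intervals. Six replicates, at least two independent experiments.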
In the case of `Cc1cc(C)c(-c2cc(NC(=O)CSCC(=O)Nc3ccc4ncsc4c3)n(-c3ccccc3)n2)cc1C`, the “inhibition (INH)” value is reported as “Active”.
For `COc1cc(NC(=O)CSCC(=O)Nc2cc(-c3cc(C)c(C)cc3C)nn2-c2ccccc2)cc(OC)c1OC`, the “inhibition (INH)” value was “Active”.

These compounds were tested against T2, ATP-dependent translocase ABCB1 (assay: Reversal of P-gp mediated multidrug resistance in human DU145-TxR cells overexpressing P-gp assessed as potentiation of paclitaxel-induced cytotoxicity by measuring fold reduction paclitaxel IC50 at 10 uM after 48 hrs by MTT assay relative to parent compound). Conditions: not given.
Format: cell-based
Method in brief: as §1
With `Cc1cc(C)c(-c2cc(NC(=O)CSCC(=O)Nc3ccc4ncsc4c3)n(-c3ccccc3)n2)cc1C` the “fold change (FC)” value was 27.
For `COc1cc(NC(=O)CSCC(=O)Nc2cc(-c3cc(C)c(C)cc3C)nn2-c2ccccc2)cc(OC)c1OC`, the “fold change (FC)” value was 300.

Each compound was assayed against T2, ATP-dependent translocase ABCB1 (assay: Reversal of P-gp mediated multidrug resistance in human DU145-TxR cells overexpressing P-gp assessed as potentiation of paclitaxel-induced cytotoxicity by measuring fold reduction paclitaxel IC50 at 3 uM after 48 hrs by MTT assay relative to paclitaxel alone). Conditions: not given.
Format: cell-based
Method in brief: as §1
In the case of `Cc1cc(C)c(-c2cc(NC(=O)CSCC(=O)Nc3ccc4ncsc4c3)n(-c3ccccc3)n2)cc1C`, the “fold change (FC)” value is reported as 12.
In the case of `COc1cc(NC(=O)CSCC(=O)Nc2cc(-c3cc(C)c(C)cc3C)nn2-c2ccccc2)cc(OC)c1OC`, the “fold change (FC)” value is reported as 11.

The compounds below were run against T2, ATP-dependent translocase ABCB1 (assay: Reversal of P-gp mediated multidrug resistance in human DU145-TxR cells overexpressing P-gp assessed as potentiation of paclitaxel-induced cytotoxicity by measuring fold reduction paclitaxel IC50 at 5 uM after 48 hrs by MTT assay relative to paclitaxel alone). Conditions: not given.
Format: cell-based
Method in brief: as §1
With `Cc1cc(C)c(-c2cc(NC(=O)CSCC(=O)Nc3ccc4ncsc4c3)n(-c3ccccc3)n2)cc1C` the “fold change (FC)” value was 372.
`COc1cc(NC(=O)CSCC(=O)Nc2cc(-c3cc(C)c(C)cc3C)nn2-c2ccccc2)cc(OC)c1OC` was tested, and the “fold change (FC)” value was 1116.

These compounds were tested against T1, P-glycoprotein (ABCB1, MDR1) ATPase (assay: Effect on basal ATPase hydrolysis of recombinant human MDR1 expressed in Pichia pastoris measured after 30 mins in presence of NADH by coupled enzyme assay (reference value: 100 +/- 5 %)). Conditions: recombinant human MDR1 (P-gp) expressed in Pichia pastoris, read-out: Activity.
Design: scale not given: the % may be the effect or the level left
`Cc1cc(C)c(-c2cc(NC(=O)CSCC(=O)Nc3ccc4ncsc4c3)n(-c3ccccc3)n2)cc1C` gave an Activity at 0.5 h of 84%.
With `COc1cc(NC(=O)CSCC(=O)Nc2cc(-c3cc(C)c(C)cc3C)nn2-c2ccccc2)cc(OC)c1OC` the Activity at 0.5 h was 89%.

These compounds were tested against T2, ATP-dependent translocase ABCB1 (assay: Reversal of P-gp mediated multidrug resistance in human DU145-TxR cells overexpressing P-gp assessed as potentiation of paclitaxel-induced cytotoxicity by measuring fold reduction paclitaxel IC50 at 7 uM after 48 hrs by MTT assay relative to paclitaxel alone). Conditions: not given.
Format: cell-based
Method in brief: as §1
`Cc1cc(C)c(-c2cc(NC(=O)CSCC(=O)Nc3ccc4ncsc4c3)n(-c3ccccc3)n2)cc1C` was tested, and the “fold change (FC)” value was 731.
`COc1cc(NC(=O)CSCC(=O)Nc2cc(-c3cc(C)c(C)cc3C)nn2-c2ccccc2)cc(OC)c1OC` was tested, and the “fold change (FC)” value was 3312.

Each compound was assayed against T2, ATP-dependent translocase ABCB1 (assay: Reversal of P-gp mediated multidrug resistance in human DU145-TxR cells overexpressing P-gp assessed as potentiation of paclitaxel-induced cytotoxicity by measuring fold reduction paclitaxel IC50 at 5 uM after 48 hrs by MTT assay relative to parent compound). Conditions: not given.
Format: cell-based
Method in brief: as §1
For `Cc1cc(C)c(-c2cc(NC(=O)CSCC(=O)Nc3ccc4ncsc4c3)n(-c3ccccc3)n2)cc1C`, the fold change (FC) was 34.
`COc1cc(NC(=O)CSCC(=O)Nc2cc(-c3cc(C)c(C)cc3C)nn2-c2ccccc2)cc(OC)c1OC` was tested, and the “fold change (FC)” value was 102.

Each compound was assayed against T2, ATP-dependent translocase ABCB1 (assay: Inhibition of P-gp overexpressed in human DU145-TxR cells assessed as increase in intracellular compound accumulation after 2.5 hrs in presence of tariquidar by LC-MS/MS analysis). Conditions: not given.
Format: cell-based
Method in brief: as §2
`Cc1cc(C)c(-c2cc(NC(=O)CSCC(=O)Nc3ccc4ncsc4c3)n(-c3ccccc3)n2)cc1C` was tested, and the “inhibition (INH)” value was “Active”.
`COc1cc(NC(=O)CSCC(=O)Nc2cc(-c3cc(C)c(C)cc3C)nn2-c2ccccc2)cc(OC)c1OC` was tested, and the “inhibition (INH)” value was “Active”.

These compounds were tested against T2, ATP-dependent translocase ABCB1 (assay: Reversal of P-gp mediated multidrug resistance in human DU145-TxR cells overexpressing P-gp assessed as potentiation of paclitaxel-induced cytotoxicity by measuring fold reduction paclitaxel IC50 at 3 uM after 48 hrs by MTT assay relative to parent compound). Conditions: not given.
Format: cell-based
Method in brief: as §1
With `Cc1cc(C)c(-c2cc(NC(=O)CSCC(=O)Nc3ccc4ncsc4c3)n(-c3ccccc3)n2)cc1C` the “fold change (FC)” value was 3.7.
In the case of `COc1cc(NC(=O)CSCC(=O)Nc2cc(-c3cc(C)c(C)cc3C)nn2-c2ccccc2)cc(OC)c1OC`, the “fold change (FC)” value is reported as 3.4.

These compounds were tested against T3, P-glycoprotein (ABCB1, mouse MDR3) ATPase (assay: Effect on verampil-mediated ATPase hydrolysis of recombinant mouse MDR3 expressed in Pichia pastoris measured after 30 mins in presence of NADH by coupled enzyme assay (reference value: 100 +/- 8 %)). Conditions: recombinant mouse MDR3 (P-gp) expressed in Pichia pastoris, read-out: Activity.
Design: scale not given: the % may be the effect or the level left
`Cc1cc(C)c(-c2cc(NC(=O)CSCC(=O)Nc3ccc4ncsc4c3)n(-c3ccccc3)n2)cc1C` showed an Activity at 0.5 h of 123%.

The compounds below were run on P-glycoprotein 1 Abcb1a (Mus musculus) (assay: Inhibition of 2',3'-(2,2,5,5,-tetramethyl-3-pyrroline-l-oxyl-3-carboxylic acid ester)ATP interaction with mouse MDR3 P-gp expressed in Escherichia coli BL21 (DE3) assessed as reduction in ATP binding from 2 to 1 of nucleotide to mol of protein by ESR analysis (reference value: 1.8 +/- 0.1)). Conditions: not given.
`Cc1cc(C)c(-c2cc(NC(=O)CSCC(=O)Nc3ccc4ncsc4c3)n(-c3ccccc3)n2)cc1C` gave an Activity of 1.9.
`COc1cc(NC(=O)CSCC(=O)Nc2cc(-c3cc(C)c(C)cc3C)nn2-c2ccccc2)cc(OC)c1OC` gave an Activity of 1.2.

The compounds below were run against T3, P-glycoprotein (ABCB1, mouse MDR3) ATPase (assay: Stimulation of verampil-mediated ATPase hydrolysis in recombinant mouse MDR3 expressed in Pichia pastoris measured after 30 mins in presence of NADH by coupled enzyme assay (reference value: 100 +/- 8 %)). Conditions: recombinant mouse MDR3 (P-gp) expressed in Pichia pastoris, read-out: Activity.
Design: scale not given: the % may be the effect or the level left
In the case of `COc1cc(NC(=O)CSCC(=O)Nc2cc(-c3cc(C)c(C)cc3C)nn2-c2ccccc2)cc(OC)c1OC`, the Activity at 0.5 h is reported as 194%.

What follows are compounds tested against T2, ATP-dependent translocase ABCB1 (assay: Inhibition of P-gp overexpressed in human DU145-TxR cells assessed as increase in cellular accumulation of calcein AM at 2 uM pretreated followed by calcein AM addition by fluorescence imaging analysis). Conditions: not given.
Format: cell-based
Method in brief: as §3
`Cc1cc(C)c(-c2cc(NC(=O)CSCC(=O)Nc3ccc4ncsc4c3)n(-c3ccccc3)n2)cc1C` was tested, and the “inhibition (INH)” value was “Active”.
In the case of `COc1cc(NC(=O)CSCC(=O)Nc2cc(-c3cc(C)c(C)cc3C)nn2-c2ccccc2)cc(OC)c1OC`, the “inhibition (INH)” value is reported as “Active”.
